Reference: ChEMBL document CHEMBL1143703, “Linear TMC-95-based proteasome inhibitors” (J Med Chem, 2007)
Calls of active or inactive are those of the source. No cut-off for these calls is given here. Residues, ends and D or L forms follow the SMILES beside them. *: point of attachment. Boc = CC(C)(C)OC(=O)*; NHBn = c1ccc(CN*)cc1; NHPh = c1ccc(N*)cc1; Bn = c1ccc(C*)cc1

Assays:
[1] = Inhibition of chymotrypsin-like activity of rabbit reticulocyte 20S proteasome; set-up: species or system Oryctolagus cuniculus
[2] = Inhibition of post acid activity of rabbit reticulocyte 20S proteasome; set-up: species or system Oryctolagus cuniculus
[3] = species: Oryctolagus cuniculus; assay: Activation of trypsin-like activity of rabbit reticulocyte 20S proteasome relative to control
Procedure, shortened: (§1)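 Trypsin-like site: proteasome exposed to 0.1-100 µM compound, fluorogenic substrate hydrolysis read 1 h at 37 °C in pH 7.5 20 mM Tris, 1 mM DTT, 10% glycerol without SDS; 3% DMSO final. Initial rates relative to untreated control: >100% expressed as activation factor, <100% as inhibition; Ki via Vi/V0 = 1/(1+[I]/Ki(app)) or IC50 = Ki(1+[S]/Km).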

[4] = Stability in RPMI medium in presence of 20% fetal calf serum; assay type: ADME; details: cattle, RPMI medium with 20% fetal calf serum
Procedure, shortened: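 Compound incubated up to 2 days at 37 °C in RPMI with 20% fetal calf serum. Stopped with ethanol, centrifuged at 4 °C, supernatant analysed by RP-HPLC. Half-life from linear least-squares fit of log[I] versus time, at least five points.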

[5] = species: Oryctolagus cuniculus; assay: Inhibition of post acid activity of rabbit reticulocyte 20S proteasome at 100 uM
[6] = species: Oryctolagus cuniculus; assay: Activation of chymotrypsin-like activity of rabbit reticulocyte 20S proteasome relative to control
[7] = system: Huh-7; assay: Growth inhibition of human HuH7 cells at 50 uM after 48 hrs by MTT assay; assay type: functional, cell-based
Procedure, shortened: (§2)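 5 × 10^3 cells grown in triplicate 48 h with or without 50 µM inhibitor. Media: DMEM for HeLa and T-47D; MEM for HEK-293, HuH7 and Hep G2; McCoy for HCT-116; each with 10% FBS, 5% CO2. Survival read by MTT metabolism at 37 °C, relative to DMSO-only control.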

[8] = system: HEK293; assay: Cytotoxicity against human HEK293 cells at 50 uM after 48 hrs by MTT assay; assay type: functional, cell-based; procedure, shortened: as §2
[9] = Inhibition of trypsin-like activity of rabbit reticulocyte 20S proteasome; set-up: species or system Oryctolagus cuniculus; procedure, shortened: as §1
[10] = system: HCT-116; assay: Growth inhibition of human HCT116 cells at 50 uM after 48 hrs by MTT assay; assay type: functional, cell-based; procedure, shortened: as §2
[11] = system: HeLa; assay: Cytotoxicity against human HeLa cells by MTT assay; assay type: functional, cell-based
[12] = system: HeLa; assay: Cytotoxicity against human HeLa cells at 50 uM after 48 hrs by MTT assay; assay type: functional, cell-based; procedure, shortened: as §2
[13] = system: T47D; assay: Growth inhibition of human T47D cells at 50 uM after 48 hrs by MTT assay; assay type: functional, cell-based; procedure, shortened: as §2
[14] = species: Oryctolagus cuniculus; assay: Inhibition of trypsin-like activity of rabbit reticulocyte 20S proteasome at 100 uM; procedure, shortened: as §1
[15] = system: HepG2; assay: Growth inhibition of human HepG2 cells at 50 uM after 48 hrs by MTT assay; assay type: functional, cell-based; procedure, shortened: as §2
[16] = species: Oryctolagus cuniculus; assay: Inhibition of chymotrypsin-like activity of rabbit reticulocyte 20S proteasome at 100 uM

Row | Ki [1] | Ki [2] | Fold change [3] | inhibition [5] | Fold change [6] | SMILES | further results
1 |  | > 100 µM | 2.2 | < 20% | 1.6 | CC(C)(C)OC(=O)NCCCCNC(=O)[C@H](Cc1c[nH]c2ccccc12)NC(=O)[C@H](CC(N)=O)NC(=O)[C@H](Cc1ccc(OCc2ccccc2)cc1)NC(=O)OC(C)(C)C | 
2 | 65.7 µM | 1 µM |  |  |  | C[C@H](NC(=O)[C@H](Cc1ccc(OCc2ccccc2)cc1)NC(=O)OC(C)(C)C)C(=O)N[C@@H](Cc1c[nH]c2ccccc12)C(=O)Nc1ccc(O)cc1 | Activity [7]: Active; Activity [8]: Active; Ki [9]: > 100 µM; Activity [10]: Active; IC50 [11]: 15 µM; Activity [12]: Active; Activity [13]: Active; inhibition [14]: < 20%; Activity [15]: inactive
3 |  | > 100 µM | 1.9 | < 20% | 1.3 | CC(C)C[C@H](NC(=O)[C@H](Cc1ccc(OCc2ccccc2)cc1)NC(=O)OC(C)(C)C)C(=O)N[C@@H](Cc1c[nH]c2ccccc12)C(=O)NCc1ccccc1 (Boc-Tyr(Bn)-Leu-Trp-NHBn) | 
4 |  | > 100 µM | 1.9 | < 20% | 1.6 | CC(C)(C)OC(=O)NCCCCNC(=O)[C@H](Cc1c[nH]c2ccccc12)NC(=O)[C@H](CCCCNC(=O)OC(C)(C)C)NC(=O)[C@H](Cc1ccc(OCc2ccccc2)cc1)NC(=O)OC(C)(C)C | 
5 | > 100 µM | > 100 µM |  | < 20% |  | CC(C)(C)OC(=O)N[C@@H](Cc1ccc(OCc2ccccc2)cc1)C(=O)N[C@@H](CCCN(C(=N)NC(=O)OCc1ccccc1)C(=O)OCc1ccccc1)C(=O)N[C@@H](Cc1c[nH]c2ccccc12)C(=O)Nc1ccc(O)cc1 | inhibition [16]: < 20%; Ki [9]: > 100 µM; inhibition [14]: < 20%
6 |  | > 100 µM | 1.6 | < 20% | 1.4 | C[C@H](NC(=O)[C@H](Cc1ccc(OCc2ccccc2)cc1)NC(=O)OC(C)(C)C)C(=O)N[C@@H](Cc1c[nH]c2ccccc12)C(=O)Nc1ccccc1 (Boc-Tyr(Bn)-Ala-Trp-NHPh) | 

The next lines start with the compound.

Row | SMILES | Ki [1] | Ki [2] | Fold change [3] | inhibition [5] | Fold change [6] | further results
7 | CC(C)(C)OC(=O)N[C@@H](Cc1ccc(OCc2ccccc2)cc1)C(=O)N[C@@H](CC(N)=O)C(=O)N[C@@H](Cc1c[nH]c2ccccc12)C(=O)NCc1ccccc1 (Boc-Tyr(Bn)-Asn-Trp-NHBn) | 59.3 µM | 84.2 µM | 2.2 |  |  | half-life [4]: 6.5 h
8 | CC(C)(C)OC(=O)NCCCC[C@H](NC(=O)[C@H](Cc1ccc(OCc2ccccc2)cc1)NC(=O)OC(C)(C)C)C(=O)N[C@@H](Cc1c[nH]c2ccccc12)C(=O)NCc1ccccc1 (Boc-Tyr(Bn)-Lys(Boc)-Trp-NHBn) |  | > 100 µM | 1.8 | < 20% | 1.3 | 
9 | C[C@H](NC(=O)[C@H](Cc1ccc(OCc2ccccc2)cc1)NC(=O)OC(C)(C)C)C(=O)N[C@@H](Cc1c[nH]c2ccccc12)C(=O)NCCCCNC(=O)OC(C)(C)C |  | > 100 µM | 3.2 | < 20% | 1.5 | 
10 | C[C@H](NC(=O)[C@H](Cc1ccc(OCc2ccccc2)c(I)c1)NC(=O)OC(C)(C)C)C(=O)N[C@@H](Cc1c[nH]c2c(Br)cccc12)C(=O)O | 1.6 µM | 2.8 µM |  |  |  | Ki [9]: 3 µM; half-life [4]: 37 h
11 | CC(C)(C)OC(=O)N[C@@H](Cc1ccc(OCc2ccccc2)cc1)C(=O)N[C@@H](CC(N)=O)C(=O)N[C@@H](Cc1c[nH]c2ccccc12)C(=O)Nc1ccccc1 (Boc-Tyr(Bn)-Asn-Trp-NHPh) |  | > 100 µM | 1.6 | < 20% | 1.5 | 
